For data set [1], the system named is Leishmania donovani. Briefly: Antileishmanial activity against Leishmania donovani amastigote infected in mouse J774A.1 cells after 72 hrs by luciferase reporter gene assay. Format: functional, organism-based. As to conditions: J774.A1, 72 h. A digest of the protocol:
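Macrophages seeded at 4×10^4 cells/well in RPMI-1640 + 10% FCS, 37 °C CO2, 24 h; then infected with stationary-phase luciferase-expressing promastigotes (4×10^5/well), which transform to amastigotes. Compounds at 2-fold dilutions, 7 points from 40 µM, 72 h. Read-out: luminescence after Steady Glo in PBS. IC50 by nonlinear regression of concentration-response, four-parameter Hill equation.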
A general note: A reporter such as luciferase makes a cellular process visible.

Data set [2] concerns Leishmania donovani. Briefly: Leishmanicidal activity against Leishmania donovani MHOM/IN/80/Dd8 infected in golden hamster at 50 mg/kg, ip for 5 consecutive days measured on day 7 of last drug administration by Giemsa staining method. As to conditions: MHOM/IN/80/Dd8, ip, 168 h, route intraperitoneal. The class given is functional. A digest of the protocol:
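Inbred hamsters of either sex, 40-45 g, infected intracardially with 1×10^7 amastigotes; infection establishes in 15-20 days. Only animals with +1 infection (5-15 amastigotes/100 spleen nuclei) on pre-treatment spleen biopsy were used, randomized by parasite burden, 5-6 per group. i.p. dosing began 2 days after biopsy. Giemsa amastigote counts; PI = 100 − [ANAT×100/(INAT×TIUC)].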

The nature of data set [3]: Selectivity index, ratio of CC50 for human KB cells to IC50 for Leishmania donovani amastigote infected in mouse J774A.1 cells. Format: functional. A digest of the protocol:
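SI computed as CC50 in KB cells (MTT, 72 h) divided by IC50 against amastigotes in luciferase-reporter infected J774A.1 macrophages (72 h).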

Data set [4] in a line: Cytotoxicity against human KB cells after 72 hrs by MTT assay. The class given is cell-based. The essentials:
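Exponentially growing cells at 1×10^5/well, 72 h at 37 °C, humidified CO2, with compounds at 3-fold dilutions, 7 points from 400 µM. Compounds dissolved in DMSO, diluted in complete medium. DMSO vehicle wells; podophyllotoxin reference. MTT (5 mg/ml in PBS) 2 h at 37 °C, formazan dissolved in DMSO, absorbance 544 nm. CC50 is the concentration giving 50% viability loss versus medium-only cells, estimated per Huber and Koella.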
On the technique in general: Formazan colour is commonly taken as a measure of viable cells.

`CC1=C(/C=C/C2=NN(c3ccccc3)C(c3ccc(Cl)cc3)C2)C(C)(C)CCC1` (stereo not drawn) showed an IC50 with Leishmania donovani [1] above 20 µM.
`CC1=C(/C=C/C2=NN(c3ccccc3)C(c3cccc(Cl)c3)C2)C(C)(C)CCC1` (stereo not drawn) displayed an IC50 with Leishmania donovani [1] above 40 µM.
Still for that read-out and setting: for `CC1=C(/C=C/C2=NN(c3ccccc3)C(c3ccc(F)cc3)C2)C(C)(C)CCC1` (stereo not drawn) the value was above 40 µM.
Same read-out and setting: for `CC1=C(/C=C/C2=NN(c3ccccc3)C(c3ccc(OCc4ccccc4)cc3)C2)C(C)(C)CCC1` (stereo not drawn) the value was above 40 µM; for `CC1=CCCC(C)(C)C1/C=C/C1=NN(c2ccccc2)C(c2ccccc2[N+](=O)[O-])C1` (stereo not drawn), above 20 µM; for `CC1=CCCC(C)(C)C1/C=C/C1=NN(c2ccccc2)C(c2ccc([N+](=O)[O-])cc2)C1` (stereo not drawn), above 40 µM.
On the same count and under the same terms, with `CC1=CCCC(C)(C)C1/C=C/C1=NN(c2ccccc2)C(c2ccc(F)cc2)C1` (stereo not drawn) the figure was above 40 µM; with `COc1ccc(C2CC(/C=C/C3C(C)=CCCC3(C)C)=NN2c2ccccc2)cc1OC` (stereo not drawn), above 20 µM; with `COc1cc(C2CC(/C=C/C3C(C)=CCCC3(C)C)=NN2c2ccccc2)cc(OC)c1OC` (stereo not drawn), above 20 µM.
With `CC1=CCCC(C)(C)C1/C=C/c1cc(-c2ccccc2[N+](=O)[O-])n(-c2ccccc2)n1` (stereo not drawn), the IC50 in the data set on Leishmania donovani [1] was above 40 µM.
The same measure, in the same setting: for `CC1=CCCC(C)(C)C1/C=C/c1cc(-c2ccc([N+](=O)[O-])cc2)n(-c2ccccc2)n1` (stereo not drawn) the value was above 40 µM; for `CC1=CCCC(C)(C)C1/C=C/c1cc(-c2ccc(F)cc2)n(-c2ccccc2)n1` (stereo not drawn), above 40 µM.
Still for that read-out and setting: with `COc1ccc(-c2cc(/C=C/C3C(C)=CCCC3(C)C)nn2-c2ccccc2)cc1OC` (stereo not drawn) the figure was above 20 µM.
Consider `COc1cc(-c2cc(/C=C/C3C(C)=CCCC3(C)C)nn2-c2ccccc2)cc(OC)c1OC` (stereo not drawn), for which, in the data set on Leishmania donovani [1], the IC50 is above 40 µM.
On the same count and under the same terms, for `CC1=C(/C=C/C2=NN(c3ccccc3)C(c3ccccc3[N+](=O)[O-])C2)C(C)(C)CCC1` (stereo not drawn) the value was above 20 µM.
On the same count and under the same terms, with `CC1=C(/C=C/C2=NN(c3ccccc3)C(c3ccc([N+](=O)[O-])cc3)C2)C(C)(C)CCC1` (stereo not drawn) the figure was above 40 µM.
`CC1=C(/C=C/C2=NN(c3ccccc3)C(c3cccc([N+](=O)[O-])c3)C2)C(C)(C)CCC1` (stereo not drawn) gave an inhibition in vivo at 50 mg/kg with Leishmania donovani [2] of 7.13%. For the same compound, in data set [3], the “Ratio CC50/IC50” value is 16.48. Besides, the CC50 at 72 h in data set [4] turned out to be 279 µM. This compound also showed an IC50 with Leishmania donovani [1] of 16.9 µM.
Compound `COc1ccc(C2CC(/C=C/C3=C(C)CCCC3(C)C)=NN2c2ccccc2)cc1OC` (stereo not drawn) yielded an inhibition in vivo at 50 mg/kg in the data set with Leishmania donovani [2] of 80.8%. For the same compound, the “Ratio CC50/IC50” value in data set [3] was found to be 29.46. In data set [4], this compound yielded a CC50 at 72 h of 221 µM. This compound also showed an IC50 with Leishmania donovani [1] of 7.49 µM.
With `COc1cc(C2CC(/C=C/C3=C(C)CCCC3(C)C)=NN2c2ccccc2)cc(OC)c1OC` (stereo not drawn), the IC50 with Leishmania donovani [1] is above 20 µM.
Still for that read-out and setting: with `CC1=C(/C=C/C2=NN(c3ccccc3)C(c3ccccc3Cl)C2)C(C)(C)CCC1` (stereo not drawn) the figure was above 20 µM.
In turn, `CCCCCCCCCCCCCCCCOP(=O)([O-])OCC[N+](C)(C)C` [MILTEFOSINE] showed an inhibition in vivo at 50 mg/kg with Leishmania donovani [2] of 95.3%. For the same compound, the “Ratio CC50/IC50” value in data set [3] was 0.26.

As usually defined, the IC50 is the point on the concentration scale where inhibition reaches its midpoint. Read a high IC50 as lower potency. One may read the inhibition in vivo as the drop in the measured response relative to a control, in per cent. The low end stands for a weak effect, the high end for a strong effect. In general, CC50 refers to the concentration that lowers cell viability or growth by half. Lower therefore signals harm at low concentration.
